# Measurements reported in ChEMBL document CHEMBL2429760, “Synthesis and structure evaluation of new complex butylarylpiperazin-1-yl derivatives” (Med Chem Res, 2013).
# Experiments:
# [1] = system: Human immunodeficiency virus 1; experiment: Antiviral activity against Human immunodeficiency virus 1 3B infected in human MT4 cells assessed as inhibition of virus-induced cytopathogenicity after 4 days by MTT assay; assay type: functional, organism-based; settings: MT4, 96 h
# Outline: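 MT-4 cells (1 × 10^4 per well) in RPMI with or without serial compound dilutions, acutely infected with HIV-1 at m.o.i. 0.01 (100 CCID50). After 4-day incubation at 37 °C, protection from virus-induced cytopathogenicity was read as cell viability by MTT. Compounds were made as 100 mM DMSO stocks and diluted in medium.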
# [2] = Cytotoxicity against human MT4 cells after 96 hrs by MTT assay; assay type: cell-based
# Outline: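 Exponentially growing MT-4 cells seeded at 1 × 10^5 cells/ml in RPMI-1640 with 10 % FBS and penicillin/streptomycin. Incubated at 37 °C, 5 % CO2, with or without serial compound dilutions (100 mM DMSO stocks diluted in medium), run in parallel with the antiviral test. Viability by MTT after 96 h.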
compound,measurement,setting,value
O=c1[nH]c(=O)c2c(-c3ccccc3)c3c(c(-c4ccccc4)c12)c(=O)c1ccccc13,EC50,[1],> 9 µM
O=c1c2ccccc2c2c(-c3ccccc3)c3c(=O)n(CCCCN4CCN(c5ccccc5)CC4)c(=O)c3c(-c3ccccc3)c12,CC50 at 96 h,[2],> 100 µM
same,EC50,[1],> 100 µM
O=c1c2ccccc2c2c(-c3ccccc3)c3c(=O)n(CCCCN4CCN(c5ccccn5)CC4)c(=O)c3c(-c3ccccc3)c12,CC50 at 96 h,[2],> 100 µM
same,EC50,[1],> 100 µM
O=c1c2ccccc2c2c(-c3ccccc3)c3c(=O)n(CCCCN4CCN(CCc5ccccc5C(F)(F)F)CC4)c(=O)c3c(-c3ccccc3)c12,CC50 at 96 h,[2],9 µM
same,EC50,[1],> 9 µM
O=c1c2ccccc2c2c(-c3ccccc3)c3c(=O)n(CCCCN4CCN(c5ccccc5F)CC4)c(=O)c3c(-c3ccccc3)c12,CC50 at 96 h,[2],> 100 µM
same,EC50,[1],> 100 µM
O=c1c2ccccc2c2c(-c3ccccc3)c3c(=O)n(CCCCN4CCN(c5ccc(F)cc5)CC4)c(=O)c3c(-c3ccccc3)c12,CC50 at 96 h,[2],> 100 µM
same,EC50,[1],> 100 µM
O=c1c2ccccc2c2c(-c3ccccc3)c3c(=O)n(CCCCN4CCN(c5ccc(Cl)cc5)CC4)c(=O)c3c(-c3ccccc3)c12,CC50 at 96 h,[2],> 100 µM
same,EC50,[1],> 100 µM
O=c1c2ccccc2c2c(-c3ccccc3)c3c(=O)n(CCCCN4CCN(c5ccccc5Cl)CC4)c(=O)c3c(-c3ccccc3)c12,CC50 at 96 h,[2],> 100 µM
same,EC50,[1],> 100 µM
